In ChEMBL document CHEMBL1124827, “The preparation of 2'-deoxy-2'-fluoro-1',2'-seconucleosides as potential antiviral agents” (J Med Chem, 1990):
Activity calls are given as the source filed them.

Assays:
[1] = test system: unidentified adenovirus; assay: (§1) In vitro antiviral activity was determined against Adenovirus type 2 in monolayer culture of H.Ep.2 cells; format: functional, organism-based
[2] = test system: Vaccinia virus; assay: Antiviral activity was determined against Vaccinia virus; format: functional, organism-based; conditions: Orthopoxvirus vaccinia
[3] = test system: Vesicular stomatitis virus; assay: Antiviral activity was determined against Vesicular Stomatitus virus; format: functional, organism-based
[4] = test system: LLC-MK2; assay: In vitro antiviral activity was determined against Punta toro virus in monolayer culture of LLC-MK2 cells; format: functional, cell-based; conditions: Cercopithecidae
Procedure, shortened: (§2)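 Virus was adsorbed for 1 h onto monolayers: H.Ep.2 cells for Adenovirus type 2, LLC-MK2 cells for Punta Toro, and Vero cells for Sicilian sandfly fever. Medium with a range of drug concentrations was then added. On the day of maximum cytopathic effect in virus-control wells, the medium was removed and the monolayers were stained with crystal violet. Cytopathic effect was scored microscopically.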

[5] = test system: Vero; assay: Antiviral activity was determined as inhibition of plaque formation against Rift Valley fever in monolayer culture of Vero cells; format: functional, cell-based; conditions: Chlorocebus sabaeus
[6] = test system: Vero; assay: In vitro antiviral activity was determined against Japanese encephalitis virus in monolayer culture of Vero cells; format: functional, cell-based; conditions: Chlorocebus sabaeus
[7] = test system: Vero; assay: In vitro antiviral activity was determined against Sicilian Sandfly Fever virus in monolayer culture of Vero cells; format: functional, cell-based; conditions: Chlorocebus sabaeus; procedure, shortened: as §2
[8] = test system: Vero; assay: In vitro antiviral activity was determined against Yellow Fever virus in monolayer culture of Vero cells; format: functional, cell-based; conditions: Chlorocebus sabaeus
[9] = test system: Human immunodeficiency virus 1; assay: Antiviral activity was determined against Human immunodeficiency virus; format: functional, organism-based
[10] = test system: unidentified adenovirus; assay: as §1; format: functional, organism-based; procedure, shortened: as §2; remark: listed apart in the source
[11] = test system: Pichinde virus; assay: Antiviral activity was determined against Pichinde virus; format: functional, organism-based

Measured: Activity

Cc1cn(COC2COP(=O)(Oc3ccc([N+](=O)[O-])cc3)OC2CF)c(=O)[nH]c1=O (stereo not given)
inactive: [1] | [2] | [3]

NC(=O)c1ncn(COC(CO)C(O)CF)n1 (stereo not given)
not listed: [9] | [10] | [11]
inactive: all other assays above

O=c1ccn(COC(CO)C(O)CF)c(=O)[nH]1 (stereo not given)
not listed: [10] | [11]
inactive: all other assays above

O=c1ccn(COC2COP(=O)(Oc3ccc([N+](=O)[O-])cc3)OC2CF)c(=O)[nH]1 (stereo not given)
inactive: [1] | [2] | [3]

Nc1nc(O)c2ncn(COC(CO)C(O)CF)c2n1 (stereo not given)
not listed: [1] | [11]
inactive: all other assays above

Cc1cn(COC(CO)C(O)CF)c(=O)[nH]c1=O (stereo not given)
not listed: [10]
inactive: all other assays above

O=c1[nH]c(=O)n(COC(CO)C(O)CF)cc1I (stereo not given)
not listed: [9] | [10] | [11]
inactive: all other assays above
